Reference: ChEMBL document CHEMBL1131410, “Synthesis and biological evaluation of 4-chloro-3, 5-dinitrobenzotrifluoride analogues as antileishmanial agents” (J Med Chem, 1998)

Legend:
[1] = test system: Leishmania donovani; assay: In vitro inhibition of Leishmania donovani parasite; assay type: functional, organism-based
Method in brief: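 L. donovani MHOM/SD/62/1S-CL2D axenic amastigote-like forms, seeded at 10^6 cells/mL in amastigote medium with or without drug (DMSO at most 1.25% v/v). Incubated 72 h at 37 °C, humid 5% CO2. A tetrazolium-type Cell Titer reagent was then added for a further 8–12 h and absorbance read at 490 nm. IC50 fitted by a four-parameter log dose-response equation.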

[2] = Partition coefficient (logP); assay type: physicochemical; details: octanol/water
[3] = test system: Cricetinae gen. sp.; assay: Percent suppression of parasitaemia was measured in vivo against Visceral Leishmania donovani in hamsters at 13 mg/kg of dosage level.; assay type: functional, Cricetulus griseus
Method in brief: (§1)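 Hamsters, six per group, infected intracardially with 1.0×10^7 L. donovani Khartoum amastigotes from donor hamster spleens. Dosed intramuscularly for 4 consecutive days starting day 3 post-infection and screened blind. On day 7 the animals were sacrificed and total parasite number per liver was counted. Result expressed as % suppression of parasitemia.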

[4] = test system: Cricetinae gen. sp.; assay: Percent suppression of parasitaemia was measured in vivo against Visceral Leishmania donovani in hamsters at 208 mg/kg of dosage level.; assay type: functional, Cricetulus griseus; method in brief: as §1
[5] = test system: Cricetinae gen. sp.; assay: Percent suppression of parasitaemia was measured in vivo against Visceral Leishmania donovani in hamsters at 52 mg/kg of dosage level.; assay type: functional, Cricetulus griseus; method in brief: as §1
[6] = test system: Leishmania donovani; assay: Compound was evaluated in vitro against Leishmania donovani parasite; assay type: functional, organism-based
Method in brief: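 Axenic amastigote-like L. donovani (MHOM/SD/62/1S-CL2D), seeded at 10^6 cells/mL with or without drug, DMSO ≤1.25% (v/v), 72 h at 37 °C, 5% CO2. Tetrazolium-type dehydrogenase reagent added, further 8–12 h, absorbance at 490 nm; IC50 from four-parameter log dose-response fit.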

[7] = test system: Cricetinae gen. sp.; assay: % suppression of parasitaemia was measured in vivo against Visceral Leishmania donovani in hamsters at 52 mg/kg of dosage level.; assay type: functional, Cricetulus griseus
[8] = test system: Cricetinae gen. sp.; assay: % suppression of parasitaemia was measured in vivo against Visceral Leishmania donovani in hamsters at 208 mg/kg of dosage level.; assay type: functional, Cricetulus griseus

| IC50 [1] | logP [2] | Compound | other results |
| --- | --- | --- | --- |
| > 450 µM | 2.9 | O=S(=O)(c1cc(C(F)(F)F)ccc1F)N1CCCC1 |  |
| 110 µM | 4.01 | O=S(=O)(c1cc(C(F)(F)F)ccc1Cl)N1CCCCC1 |  |
| 56 µM | 4.57 | O=S(=O)(c1cc(C(F)(F)F)ccc1Cl)N1CCCCCC1 |  |
| 108 µM | 4.03 | O=S(=O)(c1cc(C(F)(F)F)ccc1F)N1CCCCCC1 | Suppression [3]: 11%; Suppression [4]: 19%; Suppression [5]: 13% |
| 321 µM | 3.16 | CN1CCN(S(=O)(=O)c2cc(C(F)(F)F)ccc2Cl)CC1 |  |
| 418 µM | 3.47 | O=S(=O)(c1cc(C(F)(F)F)ccc1F)N1CCCCC1 |  |
| 115 µM | 3.44 | O=S(=O)(c1cc(C(F)(F)F)ccc1Cl)N1CCCC1 |  |

The next lines start with the compound.

| Compound | IC50 [1] | logP [2] | other results |
| --- | --- | --- | --- |
| CN1CCN(S(=O)(=O)c2cc(C(F)(F)F)ccc2F)CC1 | 199 µM | 2.61 |  |
| CNS(=O)(=O)c1cc(C(F)(F)F)ccc1F | > 450 µM | 2.08 |  |
| CNS(=O)(=O)c1cc(C(F)(F)F)ccc1Cl | > 450 µM | 2.63 |  |
| O=S(=O)(c1cc(C(F)(F)F)ccc1Cl)N1CCN(c2ccccn2)CC1 | 44 µM | 3.45 |  |
| O=S(=O)(c1cc(C(F)(F)F)ccc1N1CCCC1)N1CCCC1 | 23 µM | 3.57 | Suppression [3]: 16%; Suppression [4]: 30%; Suppression [5]: 29% |
| NS(=O)(=O)c1cc(C(F)(F)F)ccc1F | > 450 µM | 1.68 |  |
| NS(=O)(=O)c1cc(C(F)(F)F)ccc1Cl | > 450 µM | 1.98 |  |
| CCN(CC)CCNS(=O)(=O)c1cc(C(F)(F)F)ccc1F | > 450 µM | 3.3 |  |
| O=S(=O)(c1cc(C(F)(F)F)ccc1F)N1CCN(c2ccccn2)CC1 | > 450 µM | 2.91 |  |
| CCN(CC)CCNS(=O)(=O)c1cc(C(F)(F)F)ccc1Cl | > 450 µM | 3.85 |  |
| O=[N+]([O-])c1cc(C(F)(F)F)cc([N+](=O)[O-])c1Cl [CHLORALIN] |  | 3.43 | IC50 [6]: 1.3 µM; Suppression [7]: 21%; Suppression [8]: 32% |
| MEGLUMINE ANTIMONATE |  |  | Suppression ([4]; Cricetulus griseus): 73%; Suppression ([5]; Cricetulus griseus): 27% |
